SUMO1 PPI mod – SUMO1-SIM interaction modulation. P63165. SUMO1 binding to a labelled peptide, TR-FRET, 1 h. inhibition, % at 20 µM. 360,000 compounds, 0.33% hits; in the data active = inhibition above about 37%
Target sequence (P63165 whole entry, looked up): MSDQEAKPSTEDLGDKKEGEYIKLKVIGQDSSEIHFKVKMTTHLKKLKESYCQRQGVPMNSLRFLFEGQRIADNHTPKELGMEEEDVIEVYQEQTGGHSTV
Scp1 inh – Scp-1 (human) phosphatase inhibition | AID 493091 | inhibition, % at 20 µM | Q9GZU7 | Recombinant Scp1, phosphopeptide, malachite green phosphate absorbance | 340,000 compounds, 0.88% hits;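 active = inhibition above about 50% at 20 µM, limit read from the data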
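Test system: SCP-1 phosphatase catalytic domain, residues 76-261 | Compound dosing: One concentration, 20 µM, with 1.0% DMSO | Schedule: 45 min room-temperature reaction, 5 min colour, 30 min stabiliser | Detection: Absorbance at 630 nm | Read-out basis: % inhibition of SCP-1 phosphate liberation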
STEP block – blocks human striatal-enriched tyrosine phosphatase; P54829; recombinant STEP, OMFP fluorogenic substrate, fluorescence; inhibition, % at 20 µM; 360,000 compounds, 0.25% hits; AID 588621;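 active = inhibition at 20 µM, scaled per plate between control wells, above about 37%, limit read from the data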
Target sequence (P54829 whole entry, looked up): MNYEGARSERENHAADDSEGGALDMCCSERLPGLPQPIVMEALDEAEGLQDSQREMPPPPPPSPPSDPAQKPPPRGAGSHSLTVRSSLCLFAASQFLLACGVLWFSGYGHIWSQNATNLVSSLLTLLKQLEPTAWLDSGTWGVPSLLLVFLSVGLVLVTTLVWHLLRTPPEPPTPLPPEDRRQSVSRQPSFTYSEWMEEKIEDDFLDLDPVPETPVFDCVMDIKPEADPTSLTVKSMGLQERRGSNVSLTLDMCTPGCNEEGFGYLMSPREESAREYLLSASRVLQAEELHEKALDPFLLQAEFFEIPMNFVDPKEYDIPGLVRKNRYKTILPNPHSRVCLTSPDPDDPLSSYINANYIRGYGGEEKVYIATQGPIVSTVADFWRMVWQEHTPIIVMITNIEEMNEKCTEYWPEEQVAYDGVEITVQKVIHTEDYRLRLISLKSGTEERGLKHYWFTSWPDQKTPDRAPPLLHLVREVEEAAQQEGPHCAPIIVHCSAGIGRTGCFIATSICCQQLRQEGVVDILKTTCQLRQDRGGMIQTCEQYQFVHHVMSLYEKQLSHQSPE
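System: isolated STEP enzyme; schedule: 20 min enzyme reaction at room temperature, protected from light; medium: Bis-Tris buffer pH 6.0, 2.5 mM DTT, 0.005% Tween 20; signal: fluorescence, 480/540 nm; dosing: single compound dose of 20 µM, 1% DMSO final; also added: OMFP substrate, 25 µM final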
DNMT1 block – blocks human DNA methyltransferase DNMT1; P26358; DNMT1 molecular beacon, Hinp1I cleavage, fluorescence; inhibition (reported as % activation of signal), % at 10 µM; 360,000 compounds, 0.83% hits; in the data active = inhibition above about 50%
LMPTP inh – blocks human LMPTP phosphatase | P24666 | inhibition, % at 20 µM | recombinant LMPTP-A, OMFP fluorogenic substrate, fluorescence intensity | 360,000 compounds, 0.22% hits | AID 651560;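 active = compounds that cut the enzyme signal by at least half of the control window in the single-dose screen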
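Buffer or medium: Bis-Tris pH 6.0, DTT, detergent; Assay system: LMPTP-A enzyme; Quantity: 0.625 nM enzyme; Detection: endpoint fluorescence intensity; Times: 50 min dark incubation at room temperature; Controls: substrate-only low control, DMSO enzyme-plus-substrate high control; Doses: single 20 µM dose; Read-out: percent inhibition versus substrate-only and uninhibited controls; Reagent: 400 µM OMFP.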
Scp1 confirm – Scp-1 (human) inhibition, single-dose confirmed | shares compounds with Scp1 inh | recombinant SCP-1 catalytic domain, phosphate release, malachite green absorbance | inhibition, % at 20 µM | 2,500 compounds, 61% hits | AID 540281
MG interference – colorimetric interference in Scp-1 counter-screen; 2,500 tested, under 10 active; AID 540313; shares compounds with Scp1 inh; apparent inhibition (interference), % at 20 µM; Colorimetric interference counterscreen, malachite green absorbance 630 nm;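 note: compounds added after enzyme reaction finished so only phosphate colour detection is probed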
Scp1 DSF – validation of human Scp-1 inhibitors by thermal shift binding; shares compounds with Scp1 inh; Recombinant SCP1, Sypro Orange thermal shift Tm; thermal shift relative to vanadate control, % at 40 µM; 1,500 compounds, 25% hits; AID 540329;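 active = substances whose mean melting-temperature shift, as a percentage of the reference inhibitor's shift, reaches about 5.3%, limit read from the data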
Hits are given with their value; . = inactive; / = no result given. Hits are enriched below; roughly 1.7% of the tested compounds scored in any of these assays.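 Rule for the calls, unless noted: active = inhibition of at least 30% at 20 µM; inactive = the rest.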

SMILES	SUMO1 PPI mod	Scp1 inh	STEP block	DNMT1 block	LMPTP inh	Scp1 confirm	MG interference	Scp1 DSF
CCN(CC(=O)N1CCOCC1)S(=O)(=O)c1ccc(F)cc1	.	.	.	.	.	/	/	/
COc1ccc(-n2c(Cc3cccn3C)nnc2SCC(=O)NCc2ccco2)cc1	.	.	.	.	.	/	/	/
Cc1ccc(OCC(=O)N(C)CC(=O)NCc2ccco2)c(Br)c1	.	70	.	.	.	75	.	.
Cc1ccccc1OCc1ccc(C(=O)N2CCOCC2)o1	.	.	.	.	.	/	/	/
COc1ccc(OCCC(=O)OCC(=O)NCc2ccco2)cc1	.	86	.	.	.	72	.	.
CSc1ccc(Cn2c(C)c(C(=O)NCc3cccc(C(F)(F)F)c3)sc2=O)cc1	.	/	.	.	.	/	/	/
Cc1ccc(-n2nnnc2SCC(=O)Nc2ccc3c(c2)OCCO3)cc1C	.	.	.	.	.	/	/	/
COc1ccccc1N1CCN(C(=O)c2ccc(COc3cccc4c3OC(C)(C)C4)cc2)CC1	.	.	.	.	.	/	/	/
CCOc1ccccc1OCC(=O)NCc1ccco1	.	58	.	.	.	60	.	.
O=C(NCCNCc1ccccc1)c1ccco1	.	69.8	.	67.6	.	49.5	.	9.6
COc1ccc(C2=[N+](C)CCn3cccc32)c(OC)c1	.	103.3	.	.	.	95.6	.	.
COc1ccc2c(c1)c(=O)oc1cc(OCC(=O)NC3CCCCC3)ccc12	.	70	.	52	.	56	.	.
Cc1cccc(CNS(=O)(=O)c2csc(C(N)=O)c2)c1	.	.	.	.	.	.	.	/
O=c1c(O)c(-c2ccc(O)cc2)oc2cc(O)cc(O)c12	.	53	.	.	.	54	.	9.2
CCOc1ccc(Cl)cc1S(=O)(=O)NCc1cccnc1	.	.	.	.	.	/	/	/
COc1ccc(C(=O)NCc2nnc(SCC(=O)Nc3ccccc3F)o2)cc1	.	51.9	.	.	.	.	.	/
CCN(CC)S(=O)(=O)c1ccc(O)c(C(=O)OCC(=O)N2CCCC2)c1	.	53	.	.	.	.	.	/
NS(=O)(=O)c1ccc(NC(=O)CSc2nnc(NC3CC3)s2)cc1	.	86.6	.	.	.	46.6	.	.
COc1ccc2c(c1)CCC(=O)[C@H](O)C[C@H](c1ccccc1)OC2=O	.	/	/	/	.	/	/	/
COc1ccc(-n2c(Cc3cccn3C)nnc2SCC(=O)NCc2ccc(F)cc2)cc1	.	90.2	.	.	.	.	.	/
CC[n+]1c(C)cc2c(sc3ccccc32)c1C	.	63.0	.	.	.	.	.	/
COC(=O)C1=C(CS(=O)(=O)c2ccccc2)NC(=O)NC1c1ccc(O)cc1 (stereo unspecified)	.	.	.	.	.	/	/	/
O=C(N/N=C/c1ccc([N+](=O)[O-])s1)c1ccncc1	.	.	.	.	.	/	/	/
NS(=O)(=O)c1ccc(NC(=S)Nc2ccc(F)c(F)c2)cc1	.	59.5	.	.	.	.	.	/
Cc1cc(C(=O)N/N=C/c2cc(Br)ccc2OC(=O)c2ccccc2Cl)n[nH]1	.	.	.	.	.	/	/	/
SMILES	SUMO1 PPI mod	Scp1 inh	STEP block	DNMT1 block	LMPTP inh	Scp1 confirm	MG interference	Scp1 DSF
O=C(O)c1cc(S(=O)(=O)O)ccc1O	.	.	.	.	.	/	/	/
N#C/C(=C\c1cc2c(cc1Br)OCO2)c1ccc(C(=O)O)cc1	.	52	.	.	.	68	.	.
COc1ccc(Cl)cc1S(=O)(=O)NCc1cccnc1	.	59.6	.	.	.	.	.	/
C[N+]1(CCCCCCC(=O)/C=N/O)CCCCCC1	.	96	.	.	.	.	.	/
CCC(=O)N1CCC1(C)C(=O)Nc1cccc(OC)c1 (stereo unspecified)	.	/	.	.	.	/	/	/
COc1cccc(CNc2nc3cc(-c4cccc(C(F)(F)F)c4)sc3c(=O)n2C)c1	.	/	.	.	.	/	/	/
O=C(NCCc1ccccc1)c1ccc(-c2ccccc2C(F)(F)F)o1	/	96.8	/	/	/	.	.	/
COC(=O)C1=C(C(=O)OC)C2C=CC1C1C(OC(C)=O)C(OC(C)=O)C21 (stereo unspecified)	.	/	.	.	.	/	/	/
CCC(C)NC(=O)CSc1nnc(-c2ccc(OC)c(OC)c2)c(-c2ccc(OC)c(OC)c2)n1 (stereo unspecified)	.	.	.	.	.	/	/	/
O=C(/C=C\Nc1ccc2c(c1)OCO2)c1ccc(Cl)s1	.	91	.	.	63	75	.	.
O=C(COc1ccc2c(-c3ccccc3)cc(=O)oc2c1)NCCCN1CCOCC1	.	.	.	.	.	/	/	/
O=C(COC(=O)CNC(=O)c1ccccc1)NCc1ccc2c(c1)OCO2	.	67.3	.	.	.	.	.	/
CN1C(=O)/C(=C2\SC(=S)N(CCCCCC(=O)O)C2=O)c2ccccc21	.	103.5	98.5	.	85.1	67.8	.	.
Cc1cccc(NC(=O)CSCC(=O)Nc2ccccc2N2CCCC2)c1	.	.	.	.	.	/	/	/
CC(C)(C)OC(=O)N1CCCC1C(=O)NCCc1ccccc1 (stereo unspecified)	.	96.7	.	.	.	.	.	/
Fc1ccccc1Sc1ccccc1CNC1=NCCN1	.	97	.	.	.	84	.	.
CCC(=O)c1ccc(OCC(=O)Nc2cc(S(=O)(=O)N3CCCCC3)ccc2N2CCN(CC)CC2)cc1	.	106.4	.	.	.	.	.	/
CC1(C)C(=O)Nc2ccccc2N1C(=O)COc1ccccc1C#N	.	50.2	.	.	.	58.6	.	.
COc1cc(/C=C2\C(=N)N3N=C(S(C)(=O)=O)SC3=NC2=O)ccc1OS(=O)(=O)c1ccc(C)cc1	.	68.8	.	.	.	74.8	.	11.7
Cc1cc(C)c2c(=N)c3ccccc3n(CCCCCCCCn3c4ccccc4c(=N)c4c(C)cc(C)nc43)c2n1	94.8	58.7	.	.	87.3	.	.	/
Cn1c(CC(=O)NNC(=O)c2ccc(Cl)nc2)nc2ccccc21	.	.	.	.	.	/	/	/
O=C(Nc1ccccn1)c1ccc(Br)s1	.	.	.	.	.	/	/	/
CC(=O)c1nnn(-c2ccccc2C#N)c1C	.	65.3	.	.	.	.	.	/

Bioassay records (PubChem)
